From ChEMBL document CHEMBL2385038, “Bioactive dibenzocyclooctadiene lignans from the stems of Schisandra neglecta” (J Nat Prod, 2013)

Key:
[1] = Therapeutic index, ratio of CC50 for human C8166 cells to EC50 for HIV-1 3B; format: cell-based; details: read-out: Ratio CC50/EC50
MCF7 = test: Cytotoxicity against human MCF7 cells after 3 days by MTT assay; format: functional, cell-based; details: MCF7, 72 h
Outline: (§1)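 MTT viability assay on NB4 (acute promyelocytic leukemia), A549 (lung adenocarcinoma), SHSY5Y (neuroblastoma), PC3 (prostate) and MCF7 (breast adenocarcinoma) cells, reported as IC50. Paclitaxel was the positive control. Performed in triplicate.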

[2] = test system: Human immunodeficiency virus 1; test: Antiviral activity against HIV-1 3B infected in human C8166 cells assessed as inhibition of virus-induced cytopathic effect after 3 days by Syncytia Assay; format: functional, organism-based; details: Human immunodeficiency virus 1, 3B, C8166, 72 h
Outline: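 Inhibition of HIV-1-induced cytopathic effect in C8166 cells, expressed as EC50. Azidothymidine (AZT) served as the positive control. Performed in triplicate.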

[3] = Cytotoxicity against human SH-SY5Y cells after 3 days by MTT assay; format: functional, cell-based; details: 72 h; outline: as §1
PC-3 = test: Cytotoxicity against human PC3 cells after 3 days by MTT assay; format: functional, cell-based; details: PC-3, 72 h; outline: as §1
NB-4 = test: Cytotoxicity against human NB4 cells after 3 days by MTT assay; format: functional, cell-based; details: NB-4, 72 h; outline: as §1
A549 = test: Cytotoxicity against human A549 cells after 3 days by MTT assay; format: functional, cell-based; details: A549, 72 h; outline: as §1
[4] = Cytotoxicity against human C8166 cells after 3 days by MTT assay; format: cell-based
Outline: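 Viability of uninfected C8166 cells was measured by MTT to give CC50, alongside the anti-HIV-1 assay. Performed in triplicate.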

SMILES	selectivity ratio [1]	IC50 (MCF7) [µM]	EC50 [2] [µM]	IC50 [3] [µM]	IC50 (PC-3) [µM]	IC50 (NB-4) [µM]	IC50 (A549) [µM]	CC50 at 72 h [4] [µM]
COc1cc(CO)c(-c2c(C[C@H](C)C(C)=O)cc3c(c2OC)OCO3)c(OC)c1OC [SCHISPHENONE]	12.3	> 10	12.7	> 10	8.9	> 10	> 10	156
COc1cc2c(c(OC)c1OC)-c1c(cc3c(c1OC)OCO3)[C@H](OC(=O)C=C(C)C)[C@@](C)(O)[C@@H](C)C2 [GOMISIN F]	7.5	> 10	8.3	> 10	> 10	> 10	> 10	61.9
C/C=C(/C)C(=O)O[C@H]1c2cc(OC)c(OC)c(OC)c2-c2c(cc3c(c2OC)OCO3)[C@H](OC(C)=O)[C@H](C)[C@@H]1C [INTERIOTHERIN C]	–	> 10	–	> 10	> 10	> 10	> 10	–
COc1c(O)cc2c(c1OC)-c1c(cc3c(c1OC)OCO3)[C@H](OC(=O)C(C)C)[C@H](C)[C@H](C)C2	18.1	> 10	8.2	> 10	> 10	> 10	> 10	149
COc1cc2c(c(OC)c1OC)-c1c(cc(OC)c(OC)c1OC)[C@H](OCC(C)C)[C@@H](C)[C@@H](C)C2	> 33.7	> 10	5.9	> 10	> 10	> 10	> 10	> 200
COc1c(O)cc2c(c1OC)-c1c(cc(O)c(OC)c1OC)[C@H](OCc1ccccc1)[C@@H](C)[C@@H](C)C2 [MARLIGNAN G]	–	> 10	–	> 10	9.5	> 10	8.6	–
COc1c(OC)c(C(=O)O)c2c(c1OC)-c1c(cc3c(c1OC)OCO3)[C@H](O)[C@H](C)[C@H](C)C2	40.3	7.4	2.2	> 10	> 10	> 10	6.8	86.7
COc1cc2c(c(OC)c1OC)-c1c(cc3c(c1OC)OCO3)[C@H](O)[C@H](C)[C@H](C)C2 [ISOGOMISIN O]	–	> 10	–	> 10	> 10	> 10	> 10	–
COc1cc(CC(C)=O)c(-c2c(CC(C)=O)cc(OC)c(OC)c2O)c(O)c1OC	9.2	7.8	4.2	3.3	5.1	2.9	8.6	38.8
COc1c(O)c(C(=O)O)c2c(c1OC)-c1c(cc3c(c1OC)OCO3)[C@H](O)[C@H](C)[C@H](C)C2	55.3	> 10	1.4	> 10	9.2	> 10	5.9	75.2
COc1cc2c(c(O)c1OC)-c1c(cc(OC)c(OC)c1OC)[C@H](OC(=O)c1ccccc1)[C@@H](C)[C@@](C)(O)[C@H]2OC(C)=O	17.8	9.7	8.3	> 10	> 10	7.4	> 10	147
COc1cc2c(c(OC)c1OC)-c1c(cc(O)c(OC)c1OC)[C@H](OCC(C)C)[C@@H](C)[C@@H](C)C2	> 58	> 10	3.5	> 10	> 10	> 10	> 10	> 200
Cc1cn([C@H]2C[C@H](N=[N+]=[N-])[C@@H](CO)O2)c(=O)[nH]c1=O [ZIDOVUDINE]	–	–	0.034	–	–	–	–	> 200
COc1cc2c(c(OC)c1OC)-c1c3cc4c(c1OC[C@@H](C)[C@@](C)(O)C(=O)O[C@@H]2[C@@](C)(O)[C@@H](C)C3)OCO4	18.9	–	9.8	–	–	–	–	186
COc1cc2c(c(OC)c1OC)-c1c(cc(O)c(OC)c1OC)C[C@H](C)[C@@](C)(O)C2	15.1	–	8.2	–	–	–	–	124
COc1cc2c(c(OC)c1OC)-c1c(cc3c(c1OC)OCO3)C[C@H](C)[C@H](C)[C@H]2OC(C)=O [RUBSCHISANTHERIN]	18.2	> 10	4.7	> 10	> 10	> 10	> 10	85.2
COc1cc2c(c(O)c1OC)-c1c(cc3c(c1OC)OCO3)C[C@H](C)[C@H](C)C2 (racemic)	–	> 10	–	> 10	> 10	> 10	> 10	–
C/C=C(/C)C(=O)O[C@H]1c2cc(OC)c(OC)c(OC)c2-c2c(cc(OC)c(OC)c2OC)C[C@H](C)[C@]1(C)O	7.4	> 10	11.5	7.8	> 10	> 10	> 10	84.7
CC(=O)O[C@H]1C(=O)[C@@]2(C)[C@H]([C@H](OC(=O)c3ccccc3)[C@]3(O)C[C@H](OC(=O)[C@H](O)[C@@H](NC(=O)c4ccccc4)c4ccccc4)C(C)=C1C3(C)C)[C@]1(OC(C)=O)CO[C@@H]1C[C@@H]2O [PACLITAXEL]	–	–	–	0.2	–	0.03	0.02	–
COc1c2c(cc(CC(C)=O)c1-c1c(CC(C)=O)cc3c(c1OC)OCO3)OCO2	14.1	> 10	3.9	8.2	> 10	7.3	> 6.5	54.5
